Experimental data: PubChem BioAssay
Activity calls are given as the source filed them.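 The calls were made as follows, unless noted: active = fluorescence slope after compound addition differing from the mean of all tested samples at 99.7% confidence, mostly higher but some lower; inactive = the rest.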

Tests used:
[1] = inhibitors of TNFa-induced NFkB p65 translocation, primary screen, imaging, HUVEC, MLSMR starter and 10KST1 sets (AID 438;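 active = inhibition above 20% together with a positive visual image hit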;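 also: compound added about 3h40 before a 20 min TNFalpha stimulation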;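 as to inhibition: signal is the nuclear over cytoplasmic p65 intensity ratio per well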); settings: HUVEC TNFa-induced p65 nuclear translocation; cell count: measured here: nuclei count (cytotoxicity indicator), at 2.08 µM; inhibition: at 2 µM, stronger effect = higher value, 0% TNFa-plus-vehicle, 100% no-TNFa wells
[2] = inhibitors of mutant huntingtin aggregation, primary screen, imaging, exon1htt(103Q)mCFP cells, high-content imaging (AID 483;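 active = visual image review flags a hit and inhibition of aggregation exceeds 20%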;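 also: compound exposure lasted 3 days before fixation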;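 as to nuclei count: percent of the per-plate median nuclei count of sample wells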); settings: exon1htt(103Q)mCFP cell line, aggregate imaging, at 2 µM; inhibition of aggregation: stronger effect = higher value; nuclei count: measured here: cell count, toxicity
[3] = inhibitors of E-selectin induction by TNFa, primary screen, imaging, HUVEC, immunofluorescence, MLSMR starter and 10KST1 sets (AID 487;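 active = visually confirmed hit in the image check and inhibition above 20%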;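 as to inhibition: signal is fraction of cell area covered by stained E-selectin grains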;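 as to nuclei count: 100% = median nuclei count of all wells on the same plate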); settings: HUVEC TNFalpha-induced E-selectin immunofluorescence imaging, at 2 µM; inhibition: stronger effect = higher value; nuclei count: measured here: cell number, toxicity
[4] = target: Voltage-gated potassium channel subunit beta-2 (Rattus norvegicus) (UniProt P62483); experiment: KvBeta enzyme negative modulators, primary screen, biochemical, NADPH fluorescence (AID 622;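 active = fluorescence slope higher than the sample average by over 3 SD, cut at about -0.22 in these data, passing the limit was not always enough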;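 also: slope of raw intensity against log time taken from 70 to 1610 s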); settings: recombinant KvBeta, 4-cyanobenzaldehyde reduction, at 10 µM, stronger effect = higher value
[5] = target: Voltage-gated potassium channel subunit beta-2 (Rattus norvegicus) (UniProt P62483); experiment: KvBeta positive modulators, primary screen, biochemical, NADPH fluorescence (AID 623;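 active = NADPH fluorescence slope more negative than the mean of all samples by about 3 SD, 99.7% confidence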;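 also: fluorescence intensity change per second fitted from 20 to 320 s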); settings: Recombinant KvBeta, NADPH fluorescence decrease slope, 10 min; at 10 µM; stronger effect = lower value
[6] = target: Muscarinic acetylcholine receptor M4 (Homo sapiens) (UniProt P08173); experiment: compounds altering M4/GIRK thallium flux, either direction, primary screen, M4 allosteric agonist project, cell-based, HEK293 M4/GIRK, BTC-AM (AID 625); settings: at 10 µM, actives lie on both sides;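 also: thallium influx through GIRK channels coupled to M4 in HEK293 cells with BTC-AM dye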
In short: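 System: HEK293 cells with M4 receptor and GIRK channels | Incubation: Cells overnight at 37 °C, BTC-AM loading 1 h, reads 2 min total | Technique: Kinetic BTC-AM fluorescence sampled at 1 Hz, 10 s pre-addition baseline | Measure: Post-addition slope, 15–24 s, of baseline-normalized fluorescence | Control set: Carbachol positive, DMSO negative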

[7] = inhibitors of Sendai virus-induced IRF3 signaling, primary screen, TLR/RLR signaling modifier project, cell-based, Sendai virus stimulus, luciferase, 10K MLSCN set (AID 602276;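 active = inhibition at or above 50% at 10 µM; inactive = inhibition below 50%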;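 also: firefly luciferase from ISG56 promoter only with Renilla not read in this screen; 0% = Sendai virus plus DMSO and 100% = medium plus DMSO without virus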); settings: HEK293 RL24 IRF3 luciferase reporter, at 10 µM, stronger effect = higher value
[8] = inhibitors of poly I:C-induced TLR3 signaling, primary screen, cell-based, poly I:C stimulus, luciferase, 10K MLSCN set (AID 602277;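 active = inhibition of the reporter signal at or above 50%; inactive = inhibition below 50%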); settings: HEK293-TLR3 RL24 IRF3 luciferase reporter, at 10 µM, stronger effect = higher value

Sequence of Muscarinic acetylcholine receptor M4 (Homo sapiens) (P08173 whole entry, looked up): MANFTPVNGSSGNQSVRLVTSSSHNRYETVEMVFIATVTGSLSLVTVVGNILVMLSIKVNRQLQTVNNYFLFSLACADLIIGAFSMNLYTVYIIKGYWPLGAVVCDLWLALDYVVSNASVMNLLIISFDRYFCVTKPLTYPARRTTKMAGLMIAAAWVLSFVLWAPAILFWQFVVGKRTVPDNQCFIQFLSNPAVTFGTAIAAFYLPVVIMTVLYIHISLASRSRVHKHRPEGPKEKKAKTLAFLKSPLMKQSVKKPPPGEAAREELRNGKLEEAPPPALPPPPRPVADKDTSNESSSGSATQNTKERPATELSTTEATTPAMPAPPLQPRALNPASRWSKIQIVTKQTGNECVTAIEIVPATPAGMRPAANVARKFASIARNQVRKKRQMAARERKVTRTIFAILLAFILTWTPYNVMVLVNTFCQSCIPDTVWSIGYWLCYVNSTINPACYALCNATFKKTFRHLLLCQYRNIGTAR
Sequence of Voltage-gated potassium channel subunit beta-2 (Rattus norvegicus) (P62483 whole entry, looked up): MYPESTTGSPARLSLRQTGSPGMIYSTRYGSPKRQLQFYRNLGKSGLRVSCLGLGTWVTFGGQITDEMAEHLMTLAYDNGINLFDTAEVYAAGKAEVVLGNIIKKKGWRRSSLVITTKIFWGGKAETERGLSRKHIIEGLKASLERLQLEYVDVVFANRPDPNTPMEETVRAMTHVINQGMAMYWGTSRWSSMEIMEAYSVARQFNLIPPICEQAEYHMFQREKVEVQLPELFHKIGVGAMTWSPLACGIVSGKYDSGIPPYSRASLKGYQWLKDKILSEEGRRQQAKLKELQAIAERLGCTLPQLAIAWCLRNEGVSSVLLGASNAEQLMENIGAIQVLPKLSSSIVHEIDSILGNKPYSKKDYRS

| Structure (SMILES) | cell count [1] | inhibition [1] | inhibition of aggregation [2] | nuclei count [2] [%] | inhibition [3] | nuclei count [3] [%] | fluorescence slope [4] | NADPH fluorescence slope [5] | fluorescence slope [6] | inhibition [7] | inhibition [8] |
| --- | --- | --- | --- | --- | --- | --- | --- | --- | --- | --- | --- |
| O=C(CCCC(=O)N(CC(=O)NC1CCCCC1)Cc1ccc2c(c1)OCO2)Nc1ccccn1 | 395 | 4.2% (inactive) | -3% (inactive) | 91 | -237% (inactive) | 110 | -0.479 (inactive) | 3.7e-05 (inactive) | 0.00636 (inactive) | 15.4% (inactive) | 25.3% (inactive) |
| Cn1c2c(c(=O)n(C)c1=O)CN(CCCN1CCOCC1)CN2 | 541 | -5% (inactive) | 9.8% (inactive) | 115 | 41.5% (inactive) | 90.5 | -0.595 (inactive) | 2.4e-05 (inactive) | 0.00524 (inactive) | 8.17% (inactive) | 16.9% (inactive) |
| CC(=O)NC1(c2nnnn2CCOC(=O)Nc2ccc(Cl)cc2)CCCCC1 | 559 | -12.5% (inactive) | 2.9% (inactive) | 84.6 | -23.9% (inactive) | 91.3 | -0.513 (inactive) | -0.000175 (inactive) | 0.0035 (inactive) | 9.27% (inactive) | 8.82% (inactive) |
| CCC(=O)N1CCc2cc(Br)cc(S(=O)(=O)N3CCCCCC3)c21 | 434 | -3.9% (inactive) | 34.8% (inactive) | 65.9 | 13.2% (inactive) | 99.9 | -0.54 (inactive) | -5.4e-06 (inactive) | 0.00616 (inactive) | 7.37% (inactive) | 12.3% (inactive) |
| Cc1ccc(Cn2ncc3c(NCCCN4CCOCC4)ncnc32)cc1 | 642 | -14.6% (inactive) | 13.9% (inactive) | 84.8 | -8.1% (inactive) | 98.3 | -0.568 (inactive) | -1.3e-05 (inactive) | 0.00555 (inactive) | 22.3% (inactive) | 11.4% (inactive) |
| Cc1nc(Nc2nc(=O)c3ccccc3n2C)nc2c(C)cccc12 | 594 | 5.2% (inactive) | -282% (inactive) | 73.9 | -112% (inactive) | 156 | -0.348 (inactive) | -5e-06 (inactive) | 0.00486 (inactive) | 14.6% (inactive) | 22.9% (inactive) |
| CC(C)Oc1ccc(-c2nn(-c3ccccc3)cc2/C=c2\sc3ncnn3c2=O)cc1 | 335 | -4.6% (inactive) | 5.1% (inactive) | 88.3 | -335% (inactive) | 114 | -0.279 (inactive) | 1e-05 (inactive) | 0.00832 (inactive) | -16.4% (inactive) | -14.6% (inactive) |
| CC(=O)N1C(=O)C2(Nc3ccccc3N2)c2ccccc21 | 406 | -4.3% (inactive) | 6.4% (inactive) | 108 | 20.6% (inactive) | 108 | -0.283 (inactive) | -1.3e-05 (inactive) | 0.00603 (inactive) | -8.46% (inactive) | 9.54% (inactive) |
| Nc1nc(CSCc2ccccc2)nc(N2CCOCC2)n1 | 685 | 0.8% (inactive) | -6.3% (inactive) | 95.4 | 17.1% (inactive) | 104 | -0.262 (inactive) | -1.3e-05 (inactive) | 0.0049 (inactive) | -22.6% (inactive) | -81.5% (inactive) |
| CC1(C)NC(=O)N(CNc2cc(Cl)ccc2Cl)C1=O | 649 | -17.4% (inactive) | -1.9% (inactive) | 105 | 0.8% (inactive) | 96.7 | -0.435 (inactive) | -0.000384 (inactive) | 0.00524 (inactive) | 10.6% (inactive) | 21.9% (inactive) |
| O=C(Nc1ccc(S(=O)(=O)NCCc2ccccc2)cc1)c1ccc(Br)o1 | 546 | -1.3% (inactive) | -22.6% (inactive) | 62.9 | -10.4% (inactive) | 88.5 | -0.499 (inactive) | -5.2e-06 (inactive) | 0.00439 (inactive) | -1.94% (inactive) | -11.8% (inactive) |
| Cc1cc(NC(=O)C23CCC(C)(c4nc5cc(Cl)c(Cl)cc5nc42)C3(C)C)no1 (centres undefined) | 409 | 4.3% (inactive) | 7.4% (inactive) | 104 | -116% (inactive) | 92.1 | -0.577 (inactive) | -4.4e-05 (inactive) | 0.00686 (inactive) | 12.2% (inactive) | 15.9% (inactive) |
| O=C(CCC(=O)OCCCC(F)(F)C(F)(F)F)NC1CCCCC1 | 424 | 4% (inactive) | 5.5% (inactive) | 108 | -37.5% (inactive) | 122 | -0.53 (inactive) | -4e-05 (inactive) | 0.00556 (inactive) | 13.9% (inactive) | 16.1% (inactive) |
| COc1ccc(-n2nnnc2-c2cccc(OC)c2)cc1 | 573 | -45.9% (inactive) | -61.4% (inactive) | 2.6 | -101% (inactive) | 105 | -0.252 (inactive) | -3.1e-05 (inactive) | 0.00701 (inactive) | 34.8% (inactive) | 47.8% (inactive) |
